{"source": "ChEMBL document CHEMBL2062383", "about": "“Synthesis and antibacterial activity of 6-O-(heteroaryl-isoxazolyl)propynyl 2-fluoro ketolides” (2012)", "key": {"Streptococcus pyogenes": {"tested_on": "Streptococcus pyogenes", "assay": "Antibacterial activity against erythromycin-resistant Streptococcus pyogenes 1104 expressing ermB ribosomal methylase by broth microdilution method", "type": "functional", "summary_of_the_method": "(§1)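 MIC by broth microdilution, following Clinical and Laboratory Standards Institute guidelines for S. pneumoniae and S. pyogenes.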"}, "Streptococcus pneumoniae [1]": {"tested_on": "Streptococcus pneumoniae", "assay": "Antibacterial activity against eryhtromycin-susceptible Streptococcus pneumoniae ATCC 49619 by broth microdilution method", "type": "functional", "summary_of_the_method": "as §1"}, "Streptococcus pneumoniae [2]": {"tested_on": "Streptococcus pneumoniae", "assay": "Antibacterial activity against Streptococcus pneumoniae 210 expressing mefA efflux pump by broth microdilution method", "type": "functional", "summary_of_the_method": "(§2)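 MIC by broth microdilution following CLSI guidelines for S. pneumoniae and H. influenzae.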"}, "Haemophilus influenzae [3]": {"tested_on": "Haemophilus influenzae", "assay": "Antibacterial activity against Haemophilus influenzae ATCC 43095 by broth microdilution method", "type": "functional", "summary_of_the_method": "as §2"}, "Streptococcus pneumoniae [4]": {"tested_on": "Streptococcus pneumoniae", "assay": "Antibacterial activity against erythromycin-resistant Streptococcus pneumoniae 205 expressing ermB ribosomal methylase by broth microdilution method", "type": "functional", "summary_of_the_method": "as §1"}, "Haemophilus influenzae [5]": {"tested_on": "Haemophilus influenzae", "assay": "Antibacterial activity against Haemophilus influenzae ATCC 43095 infected in ICR mouse assessed as decrease in bacterial count in lungs at 50 mg/kg, po administered QD 1 day post-inoculation for 2 days measured after 1 day", "type": "functional, organism-based", "parameters": "dose 50 mg/kg", "summary_of_the_method": "(§3)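 Four-week-old male ICR mice were inoculated intratracheally with 5.2×10^6 CFU/mouse. Oral dosing began the day after inoculation, once daily for 2 days. Lung bacterial counts were taken the day after the last dose and are given as mean ± S.E. versus untreated control, with Steel's test.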"}, "Haemophilus influenzae [6]": {"tested_on": "Haemophilus influenzae", "assay": "Ratio of clarithromycin MIC to compound MIC for Haemophilus influenzae ATCC 43095", "type": "functional"}, "Haemophilus influenzae [7]": {"tested_on": "Haemophilus influenzae", "assay": "Antibacterial activity against Haemophilus influenzae ATCC 43095 infected in po dosed ICR mouse assessed as decrease in bacterial count in lungs administered QD 1 day post-inoculation for 2 days measured after 1 day", "type": "functional, organism-based", "summary_of_the_method": "as §3"}, "Streptococcus pneumoniae [8]": {"tested_on": "Streptococcus pneumoniae", "assay": "Antibacterial activity against erythromycin-resistant Streptococcus pneumoniae 1101 expressing ermB ribosomal methylase infected in po dosed CBA/JN mouse assessed as decrease in bacterial count in lungs administered QD 1 day post-inoculation for 2 days measured after 1 day", "type": "functional, organism-based", "summary_of_the_method": "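Five-week-old male CBA/JN mice were inoculated intranasally with erm(B) S. pneumoniae 1101 at 5.5×10^4 CFU/mouse. Oral dosing once daily started the day after inoculation and continued for 2 days. Lung bacterial counts were taken the day after the last dose. Data are given as mean ± S.E., with Steel's test versus untreated control.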"}, "Streptococcus pneumoniae [9]": {"tested_on": "Streptococcus pneumoniae", "assay": "Antibacterial activity against erythromycin-resistant Streptococcus pneumoniae 1101 expressing ermB ribosomal methylase by broth microdilution method", "type": "functional", "summary_of_the_method": "as §1"}, "Streptococcus pneumoniae [10]": {"tested_on": "Streptococcus pneumoniae", "assay": "Ratio of clarithromycin MIC to compound MIC for eryhtromycin-susceptible Streptococcus pneumoniae ATCC 49619", "type": "functional"}}, "note": "The source made the active and inactive calls. The calls are words filed in the database; no cut-off is given here.", "data": [{"compound": "CC[C@H]1OC(=O)[C@H](C)[C@@H](O[C@H]2C[C@@](C)(OC)[C@@H](O)[C@H](C)O2)[C@H](C)[C@@H](O[C@@H]2O[C@H](C)C[C@H](N(C)C)[C@H]2O)[C@](C)(OC)C[C@@H](C)C(=O)[C@H](C)[C@@H](O)[C@]1(C)O", "note": "[CLARITHROMYCIN]", "values": [{"measurement": "MIC", "setting": "Streptococcus pyogenes", "result": "> 128", "unit": "µg/mL"}, {"measurement": "MIC", "setting": "Streptococcus pneumoniae [1]", "result": 0.03, "unit": "µg/mL"}, {"measurement": "MIC", "setting": "Streptococcus pneumoniae [2]", "result": 2, "unit": "µg/mL"}, {"measurement": "MIC", "setting": "Haemophilus influenzae [3]", "result": 4, "unit": "µg/mL"}, {"measurement": "MIC", "setting": "Streptococcus pneumoniae [4]", "result": "> 128", "unit": "µg/mL"}]}, {"compound": "CC[C@H]1OC(=O)[C@@](C)(F)C(=O)[C@H](C)[C@@H](O[C@@H]2O[C@H](C)C[C@H](N(C)C)[C@H]2O)[C@](C)(OCC#Cc2cc(-c3cccnn3)no2)C[C@@H](C)C(=O)[C@H](C)[C@H]2NC(=O)O[C@@]21C", "values": [{"measurement": "MIC", "setting": "Streptococcus pyogenes", "result": 1, "unit": "µg/mL"}, {"measurement": "MIC", "setting": "Streptococcus pneumoniae [1]", "result": 0.008, "unit": "µg/mL"}, {"measurement": "Activity", "setting": "Haemophilus influenzae [5]", "result": "Active"}, {"measurement": "Ratio", "setting": "Haemophilus influenzae [6]", "result": 2}, {"measurement": "Activity", "setting": "Haemophilus influenzae [7]", "result": "Dose-dependent effect"}, {"measurement": "Activity", "setting": "Streptococcus pneumoniae [8]", "result": "Dose-dependent effect"}, {"measurement": "MIC", "setting": "Streptococcus pneumoniae [9]", "result": 0.016, "unit": "µg/mL"}, {"measurement": "MIC", "setting": "Streptococcus pneumoniae [2]", "result": 0.03, "unit": "µg/mL"}, {"measurement": "Ratio", "setting": "Streptococcus pneumoniae [10]", "result": 4}, {"measurement": "MIC", "setting": "Haemophilus influenzae [3]", "result": 2, "unit": "µg/mL"}, {"measurement": "MIC", "setting": "Streptococcus pneumoniae [4]", "result": 0.008, "unit": "µg/mL"}]}, {"compound": "CC[C@H]1OC(=O)[C@@](C)(F)C(=O)[C@H](C)[C@@H](O[C@@H]2O[C@H](C)C[C@H](N(C)C)[C@H]2O)[C@](C)(OCC#Cc2cc(-c3cnc(N)nc3)no2)C[C@@H](C)C(=O)[C@H](C)[C@H]2NC(=O)O[C@@]21C", "values": [{"measurement": "MIC", "setting": "Streptococcus pyogenes", "result": 0.06, "unit": "µg/mL"}, {"measurement": "MIC", "setting": "Streptococcus pneumoniae [1]", "result": 0.008, "unit": "µg/mL"}, {"measurement": "Ratio", "setting": "Haemophilus influenzae [6]", "result": 2}, {"measurement": "Activity", "setting": "Haemophilus influenzae [7]", "result": "Dose-dependent effect"}, {"measurement": "Activity", "setting": "Streptococcus pneumoniae [8]", "result": "Dose-dependent effect"}, {"measurement": "MIC", "setting": "Streptococcus pneumoniae [9]", "result": 0.008, "unit": "µg/mL"}, {"measurement": "MIC", "setting": "Streptococcus pneumoniae [2]", "result": 0.03, "unit": "µg/mL"}, {"measurement": "Ratio", "setting": "Streptococcus pneumoniae [10]", "result": 4}, {"measurement": "MIC", "setting": "Haemophilus influenzae [3]", "result": 2, "unit": "µg/mL"}, {"measurement": "MIC", "setting": "Streptococcus pneumoniae [4]", "result": 0.008, "unit": "µg/mL"}]}, {"compound": "CC[C@H]1OC(=O)[C@H](C)[C@@H](O[C@H]2C[C@@](C)(OC)[C@@H](O)[C@H](C)O2)[C@H](C)[C@@H](O[C@@H]2O[C@H](C)C[C@H](N(C)C)[C@H]2O)[C@](C)(O)C[C@@H](C)CN(C)[C@H](C)[C@@H](O)[C@]1(C)O", "note": "[AZITHROMYCIN]", "values": [{"measurement": "MIC", "setting": "Streptococcus pyogenes", "result": "> 128", "unit": "µg/mL"}, {"measurement": "MIC", "setting": "Streptococcus pneumoniae [1]", "result": 0.06, "unit": "µg/mL"}, {"measurement": "MIC", "setting": "Streptococcus pneumoniae [2]", "result": 2, "unit": "µg/mL"}, {"measurement": "MIC", "setting": "Haemophilus influenzae [3]", "result": 0.5, "unit": "µg/mL"}, {"measurement": "MIC", "setting": "Streptococcus pneumoniae [4]", "result": "> 128", "unit": "µg/mL"}]}, {"compound": "CC[C@H]1OC(=O)[C@@](C)(F)C(=O)[C@H](C)[C@@H](O[C@@H]2O[C@H](C)C[C@H](N(C)C)[C@H]2O)[C@](C)(OCC#Cc2cc(-c3ncccn3)no2)C[C@@H](C)C(=O)[C@H](C)[C@H]2NC(=O)O[C@@]21C", "values": [{"measurement": "MIC", "setting": "Streptococcus pyogenes", "result": 2, "unit": "µg/mL"}, {"measurement": "MIC", "setting": "Streptococcus pneumoniae [1]", "result": 0.008, "unit": "µg/mL"}, {"measurement": "Ratio", "setting": "Haemophilus influenzae [6]", "result": 2}, {"measurement": "Activity", "setting": "Haemophilus influenzae [7]", "result": "Dose-dependent effect"}, {"measurement": "Activity", "setting": "Streptococcus pneumoniae [8]", "result": "Dose-dependent effect"}, {"measurement": "MIC", "setting": "Streptococcus pneumoniae [9]", "result": 0.016, "unit": "µg/mL"}, {"measurement": "MIC", "setting": "Streptococcus pneumoniae [2]", "result": 0.03, "unit": "µg/mL"}, {"measurement": "Ratio", "setting": "Streptococcus pneumoniae [10]", "result": 4}, {"measurement": "MIC", "setting": "Haemophilus influenzae [3]", "result": 2, "unit": "µg/mL"}, {"measurement": "MIC", "setting": "Streptococcus pneumoniae [4]", "result": 0.008, "unit": "µg/mL"}]}]}
